ChEMBL document CHEMBL4130485, “Inhibitors of Yellow Fever Virus replication based on 1,3,5-triphenyl-4,5-dihydropyrazole scaffold: Design, synthesis and antiviral evaluation” (Eur J Med Chem, 2017)
The source made the active and inactive calls. The rule behind the calls is not given here.

How the values were obtained:
Yellow fever virus [1] = assay: (§1) Antiviral activity against Yellow fever virus 17D vaccine (Stamaril Pasteur J07B01) infected in golden hamster BHK21 cells assessed as protection against virus-induced cytopathic effect after 3 to 4 days by MTT assay; type: functional, organism-based; conditions: BHK-21
Summary of the method: (§2)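 BHK-21 cells (MDBK for BVDV) seeded at 5×10^4 (BHK) or 3×10^4 (MDBK) cells/well and grown overnight to confluence. Infected at m.o.i. 0.01 in maintenance MEM-Earle with 0.5% inactivated FBS. Serial compound dilutions added 2 h later (final 100, 20, 4, 0.8 µM; DMSO ≤0.1%). Viability read by MTT after 3–4 days at 37 °C. EC50 obtained by linear regression against untreated controls; mean of three determinations.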

[2] = test system: Vesicular stomatitis Indiana virus; assay: Antiviral activity against Vesicular stomatitis virus Indiana ATCC VR 158 infected in African green monkey Vero 76 cells assessed as protection against virus-induced cytopathic effect after 2 days by crystal violet staining-based plaque reduction assay; type: functional, organism-based; conditions: ATCC VR 158, Vero 76, 48 h
[3] = test system: Human immunodeficiency virus 1; assay: Antiviral activity against HIV1 3B infected in human MT4 cells assessed as protection against virus-induced cytopathic effect after 4 days by MTT assay; type: functional, organism-based; conditions: Human immunodeficiency virus 1, 3B, MT4, 96 h
Summary of the method: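 MT-4 cells (1×10^4/well) in RPMI with serial compound dilutions, infected with 100 CCID50 HIV-1 (m.o.i. 0.01). Viability read by MTT after 4 days at 37 °C. EC50 for 50% protection from cytopathicity obtained by linear regression versus untreated controls; mean of three determinations.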

[4] = Antiviral activity against Human enterovirus B Faulkner ATCC VR 185 infected in African green monkey Vero 76 cells assessed as protection against virus-induced cytopathic effect after 3 days by crystal violet staining-based plaque reduction assay; type: functional, cell-based; conditions: Faulkner ATCC VR 185, Vero 76, 72 h
Yellow fever virus [5] = assay: Potency index, ratio of azauridine EC50 to compound EC50 for Yellow fever virus 17D vaccine (Stamaril Pasteur J07B01); type: functional
[6] = Selectivity index, ratio of CC50 for bovine MDBK cells to EC50 for Bovine viral diarrhea virus NADL ATCC VR 534; type: toxicity; conditions: cattle, read-out: Ratio CC50/EC50
Summary of the method: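 Selectivity index calculated as MDBK CC50 divided by BVDV EC50, both by MTT.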

Enterovirus C = assay: Antiviral activity against Enterovirus C Sabin […] infected in African green monkey Vero 76 cells assessed as protection against virus-induced cytopathic effect after 2 days by crystal violet staining-based plaque reduction assay; type: functional, organism-based; conditions: Vero 76, 48 h
Vaccinia virus = assay: Antiviral activity against Vaccinia virus Lister ATCC VR 1549 infected in African green monkey Vero 76 cells assessed as protection against virus-induced cytopathic effect after 3 days by crystal violet staining-based plaque reduction assay; type: functional, organism-based; conditions: Orthopoxvirus vaccinia, ATCC VR 1549, Vero 76, 72 h
[7] = Cytotoxicity against bovine MDBK cells assessed as decrease in cell viability after 72 hrs by MTT assay; type: cell-based, Bos taurus; conditions: cattle
Summary of the method: (§3)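 Uninfected MDBK (6×10^5 cells/mL, 10% horse serum) or BHK (1×10^6 cells/mL, 10% FBS) cells in MEM-Earle with serial compound dilutions at 37 °C, 5% CO2, run in parallel with the antiviral assays. Viability read by MTT after 72 h. CC50 by linear regression; mean of three determinations.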

dengue virus type 2 = assay: Antiviral activity against Dengue virus type 2 clinical isolate infected in golden hamster BHK21 cells assessed as protection against virus-induced cytopathic effect after 3 to 4 days by MTT assay; type: functional, organism-based; conditions: BHK-21; summary of the method: as §2
[8] = Cytotoxicity against African green monkey Vero 76 cells assessed as decrease in cell viability after 48 to 96 hrs by MTT assay; type: cell-based; conditions: chlorocebus sabaeus
Summary of the method: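 Vero 76 cells seeded at 5×10^5 cells/mL in D-MEM with 10% FBS and incubated with serial compound dilutions at 37 °C, 5% CO2. Viability read by MTT after 48–96 h. CC50 by linear regression versus untreated controls.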

West Nile virus = assay: Antiviral activity against West Nile virus clinical isolate infected in golden hamster BHK21 cells assessed as protection against virus-induced cytopathic effect after 3 to 4 days by MTT assay; type: functional, organism-based; conditions: BHK-21; summary of the method: as §2
[9] = test system: Mammalian orthoreovirus 1; assay: Antiviral activity against Reovirus 1 infected in golden hamster BHK21 cells assessed as protection against virus-induced cytopathic effect after 3 to 4 days by MTT assay; type: functional, organism-based; conditions: Mammalian orthoreovirus 1, BHK-21; summary of the method: as §2
[10] = Cytotoxicity against human MT4 cells assessed as decrease in cell viability after 96 hrs by MTT assay; type: cell-based
Summary of the method: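 Exponentially growing MT-4 cells seeded at 1×10^5 cells/mL in RPMI-1640 with 10% FBS and incubated with serial compound dilutions at 37 °C, 5% CO2. Viability read by MTT after 96 h. CC50 by linear regression versus untreated controls.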

Yellow fever virus [11] = assay: as §1, with “effect at 20 uM pretreated for 2 hrs followed by viral infection and measured” for “effect”, “24” for “3”, “36 hrs post infection” for “4 days”; type: functional, organism-based
Summary of the method: (§4)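 Confluent BHK-21 monolayers inoculated at room temperature with YFV 17-D at 1 PFU/cell, adsorbed 60 min and washed. Compound at 20 µM (test) or 90 µM (6-azauridine reference) added 2 h before infection, during the 2 h infection, or in 2-h windows from 0 to 10 h p.i. Wells washed, refed until 10 h, CPE scored at 24–36 h p.i. Cells frozen and titred by plaque assay.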

[12] = test system: Bovine viral diarrhea virus 1; assay: Antiviral activity against Bovine viral diarrhea virus NADL ATCC VR 534 infected in bovine MDBK cells assessed as protection against virus-induced cytopathic effect after 3 to 4 days by MTT assay; type: functional, organism-based, Bovine viral diarrhea virus 1-NADL; conditions: Bovine viral diarrhea virus isolates and strains, ATCC VR 534, MDBK; summary of the method: as §2
[13] = Selectivity index, ratio of CC50 for golden hamster BHK21 cells to EC50 for Yellow fever virus 17D; type: toxicity; conditions: read-out: Ratio CC50/EC50
Summary of the method: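 Selectivity index calculated as BHK-21 CC50 divided by YFV EC50, both from MTT assays.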

Yellow fever virus [14] = conditions: Yellow fever virus 17D; vaccine (Stamaril Pasteur J07B01); at 20 µM
Human alphaherpesvirus 1 = assay: Antiviral activity against Human herpesvirus 1 KOS ATCC VR 1493 infected in African green monkey Vero 76 cells assessed as protection against virus-induced cytopathic effect after 3 days by crystal violet staining-based plaque reduction assay; type: functional, organism-based; conditions: Human alphaherpesvirus 1, KOS, Vero 76, 72 h
Human orthopneumovirus = assay: Antiviral activity against Human respiratory syncytial virus A2 ATCC VR 1540 infected in African green monkey Vero 76 cells assessed as protection against virus-induced cytopathic effect after 5 days by crystal violet staining-based plaque reduction assay; type: functional, organism-based; conditions: ATCC VR 1540, Vero 76, 120 h
[15] = Cytotoxicity against golden hamster BHK21 cells assessed as decrease in cell viability after 72 hrs by MTT assay; type: cell-based, Mesocricetus auratus, BHK-21; summary of the method: as §3
Yellow fever virus [16] = assay: as §1, with “effect at 90 uM pretreated for 2 hrs followed by viral infection and measured” for “effect”, “24” for “3”, “36 hrs post infection” for “4 days”; type: functional, organism-based; summary of the method: as §4

NS(=O)(=O)c1ccc(N2N=C(c3ccc(OCc4ccccc4)cc3)CC2c2ccccc2F)cc1 (stereo not drawn)
EC50 (Yellow fever virus [1]): 1.8 µM
EC50 [2]: > 100 µM
EC50 [3]: > 39 µM
EC50 [4]: > 100 µM
Ratio EC50 (Yellow fever virus [5]): 10
selectivity ratio [6]: > 1.9
EC50 (Enterovirus C): > 100 µM
EC50 (Vaccinia virus): > 100 µM
CC50 at 72 h [7]: > 100 µM
EC50 (dengue virus type 2): > 90 µM
CC50 [8]: > 100 µM
EC50 (West Nile virus): > 90 µM
EC50 [9]: > 92 µM
CC50 at 96 h [10]: 39 µM
inhibition (Yellow fever virus [11]): Active
EC50 [12]: 52 µM
selectivity ratio [13]: 50
inhibition (Yellow fever virus [14]): Active
EC50 (Human alphaherpesvirus 1): > 100 µM
EC50 (Human orthopneumovirus): > 100 µM
CC50 at 72 h [15]: 90 to 92 µM

NS(=O)(=O)c1ccc(N2N=C(c3ccc(OCc4ccccc4)cc3)CC2c2ccccc2)cc1 (stereo not drawn)
EC50 (Yellow fever virus [1]): 2.2 µM
EC50 [2]: > 100 µM
EC50 [3]: > 100 µM
EC50 [4]: > 100 µM
Ratio EC50 (Yellow fever virus [5]): 10
EC50 (Enterovirus C): > 100 µM
EC50 (Vaccinia virus): > 100 µM
CC50 at 72 h [7]: 72 µM
EC50 (dengue virus type 2): > 80 µM
CC50 [8]: > 100 µM
EC50 (West Nile virus): > 80 µM
EC50 [9]: > 84 µM
CC50 at 96 h [10]: > 100 µM
inhibition (Yellow fever virus [11]): Active
EC50 [12]: > 72 µM
selectivity ratio [13]: 36.4
inhibition (Yellow fever virus [14]): Active
EC50 (Human alphaherpesvirus 1): > 100 µM
EC50 (Human orthopneumovirus): > 100 µM
CC50 at 72 h [15]: 80 to 84 µM

O=c1cnn([C@@H]2O[C@H](CO)[C@@H](O)[C@H]2O)c(=O)[nH]1 [6-AZAURIDINE]
EC50 (Yellow fever virus [1]): 20 µM
CC50 [8]: 16 µM
EC50 [9]: 18 µM
selectivity ratio [13]: > 5
EC50 (Human orthopneumovirus): 40 µM
CC50 at 72 h [15]: > 100 µM
Activity (Yellow fever virus [16]): Active
